Reference: ChEMBL document CHEMBL4354812, “N-Benzyl/Aryl Substituted Tryptanthrin as Dual Inhibitors of Indoleamine 2,3-Dioxygenase and Tryptophan 2,3-Dioxygenase” (J Med Chem, 2019)
pIC50, pKi: −log10 of the molar value. The source made the active and inactive calls. No cut-off for these calls is given here.

Tests used:
[1] = molecular target: T1, Indoleamine 2,3-dioxygenase 1 (Homo sapiens, UniProt P14902); assay: Inhibition of IDO1 in IFN-gamma stimulated human HeLa cells assessed as reduction in kynurenine production incubated for 18 hrs; format: cell-based; conditions: for pIC50: read-out: IC50
In short: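 HeLa cells were seeded 25 000/well overnight, then exposed to inhibitor dilutions with 100 ng/mL human IFN-γ (final) for 18 h at 37 °C. Medium was treated with TCA at 50 °C for 30 min to hydrolyze NFK to Kyn. Kyn was read with 2% DMAB at 492 nm. IC50 by nonlinear regression.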
Target sequence in this assay (P14902 whole entry): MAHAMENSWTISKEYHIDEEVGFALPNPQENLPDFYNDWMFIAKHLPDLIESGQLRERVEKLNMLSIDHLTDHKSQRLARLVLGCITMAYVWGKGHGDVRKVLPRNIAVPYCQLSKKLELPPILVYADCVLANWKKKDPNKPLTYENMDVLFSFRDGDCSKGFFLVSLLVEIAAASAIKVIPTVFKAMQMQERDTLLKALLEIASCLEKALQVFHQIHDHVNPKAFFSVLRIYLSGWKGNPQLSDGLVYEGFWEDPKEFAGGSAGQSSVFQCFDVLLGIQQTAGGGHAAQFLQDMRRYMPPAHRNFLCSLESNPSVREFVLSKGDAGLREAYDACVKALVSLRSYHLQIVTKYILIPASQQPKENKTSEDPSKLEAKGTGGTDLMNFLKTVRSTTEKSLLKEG

[2] = molecular target: T1, Indoleamine 2,3-dioxygenase 1; assay: Uncompetitive inhibition of recombinant human IDO1 expressed in Escherichia coli BL21 cells assessed inhibition constant using varying concentration of L-tryptophan as substrate by Dixon plot analysis; conditions: for pKi: read-out: Ki
In short: (§1)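 Enzymatic assays of the kynurenine-forming reaction were run with varying L-Trp. Ki was derived by plotting [S]/V against inhibitor concentration [I], with inhibition type assigned from the graphical pattern.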
Target sequence in this assay (P14902 whole entry): as above

[3] = molecular target: T2, Indoleamine 2,3-dioxygenase 2 (Homo sapiens, UniProt Q6ZQW0); assay: Inhibition of human IDO2 transfected in human U87MG cells assessed as reduction in kynurenine production using L-tryptophan as substrate incubated with for 6 hrs; format: cell-based
T2 sequence (Q6ZQW0 whole entry): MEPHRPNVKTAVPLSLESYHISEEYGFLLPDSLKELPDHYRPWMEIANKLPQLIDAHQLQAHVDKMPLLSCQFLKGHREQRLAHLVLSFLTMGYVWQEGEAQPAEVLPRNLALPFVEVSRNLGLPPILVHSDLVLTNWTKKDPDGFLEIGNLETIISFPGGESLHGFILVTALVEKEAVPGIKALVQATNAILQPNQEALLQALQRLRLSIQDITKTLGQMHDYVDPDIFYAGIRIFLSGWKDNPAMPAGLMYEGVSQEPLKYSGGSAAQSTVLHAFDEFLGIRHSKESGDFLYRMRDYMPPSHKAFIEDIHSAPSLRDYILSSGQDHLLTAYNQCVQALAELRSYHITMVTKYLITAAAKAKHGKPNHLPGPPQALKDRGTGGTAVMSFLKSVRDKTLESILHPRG
In short: (§2)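 U87 MG cells (hIDO2) or HEK293 cells (hTDO) were transiently transfected at 80% confluence, with empty vector as control. After 18 h, cells were seeded 2.5 × 10⁴/well in medium with 200 μM L-Trp. Compound serial dilutions were added after a further 6 h (IDO2) or 12 h (TDO). Reactions were stopped 24 h (IDO2) or 8 h (TDO) later with TCA, heated 65 °C 15 min, and Kyn read with DMAB at 492 nm. IC50 by nonlinear regression.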

[4] = molecular target: T2, Indoleamine 2,3-dioxygenase 2; assay: Uncompetitive inhibition of C-terminal His6-tagged human IDO2 (14 to 420 residues) expressed in Escherichia coli BL21 (DE3) assessed as inhibition constant using varying concentration of L-tryptophan as substrate by Dixon plot analysis; in short: as §1
[5] = molecular target: T3, Tryptophan 2,3-dioxygenase (Homo sapiens, UniProt P48775); assay: Inhibition of recombinant human TDO expressed in Escherichia coli BL21 (DE3) assessed as reduction in conversion of L-tryptophan to N-formyl kynurenine using L-tryptophan as substrate after 30 mins by methylene blue assay
Target sequence in this assay (P48775 whole entry): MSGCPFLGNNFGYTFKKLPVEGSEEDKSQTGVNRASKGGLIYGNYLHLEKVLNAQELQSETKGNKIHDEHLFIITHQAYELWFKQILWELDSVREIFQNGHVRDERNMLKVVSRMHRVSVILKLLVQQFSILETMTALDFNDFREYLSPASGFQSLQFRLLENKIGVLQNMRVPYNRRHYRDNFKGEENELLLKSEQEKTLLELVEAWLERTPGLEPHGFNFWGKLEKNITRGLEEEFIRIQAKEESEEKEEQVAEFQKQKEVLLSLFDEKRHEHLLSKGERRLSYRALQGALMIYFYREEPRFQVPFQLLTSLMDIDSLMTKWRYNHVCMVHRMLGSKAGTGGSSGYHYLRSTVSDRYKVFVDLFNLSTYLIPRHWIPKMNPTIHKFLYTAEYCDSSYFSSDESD

[6] = molecular target: T3, Tryptophan 2,3-dioxygenase; assay: Inhibition of human TDO transfected in HEK293 cells assessed as reduction in kynurenine production using L-tryptophan as substrate incubated for 12 hrs; format: cell-based; in short: as §2
Target sequence in this assay (P48775 whole entry): as above

[7] = molecular target: T3, Tryptophan 2,3-dioxygenase; assay: Uncompetitive inhibition of recombinant human TDO expressed in Escherichia coli BL21 (DE3) assessed as assessed as inhibition constant using varying concentration of L-tryptophan as substrate by Dixon plot analysis; in short: as §1
Target sequence in this assay (P48775 whole entry): as above

[8] = molecular target: T2, Indoleamine 2,3-dioxygenase 2; assay: Inhibition of C-terminal His6-tagged human IDO2 (14 to 420 residues) expressed in Escherichia coli BL21 (DE3) assessed as reduction in conversion of L-tryptophan to N-formyl kynurenine using L-tryptophan as substrate after 30 mins by methylene blue dye based microplate reader analysis
In short: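 Recombinant enzyme with L-Trp substrate, ascorbic acid 40 mM, methylene blue 20 μM and catalase 200 μg/mL in potassium phosphate buffer. Conditions were pH 7.0 with 400 μM L-Trp for TDO, and pH 7.5 with 30 mM L-Trp for IDO2. Reaction ran 30 min at 37 °C, stopped with TCA, heated 65 °C 15 min. Kyn detected with DMAB at 492 nm. IC50 by nonlinear regression.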

[9] = molecular target: T3, Tryptophan 2,3-dioxygenase; assay: Mixed uncompetitive inhibition of recombinant human TDO expressed in Escherichia coli BL21 (DE3) assessed as inhibition constant using varying concentration of L-tryptophan as substrate by Dixon plot analysis; in short: as §1
Target sequence in this assay (P48775 whole entry): as above

[10] = molecular target: T2, Indoleamine 2,3-dioxygenase 2; assay: Noncompetitive inhibition of C-terminal His6-tagged human IDO2 (14 to 420 residues) expressed in Escherichia coli BL21 (DE3) assessed as inhibition constant using varying concentration of L-tryptophan as substrate by Dixon plot analysis; in short: as §1
[11] = molecular target: T1, Indoleamine 2,3-dioxygenase 1; assay: Noncompetitive inhibition of recombinant human IDO1 expressed in Escherichia coli BL21 cells assessed inhibition constant using varying concentration of L-tryptophan as substrate by Dixon plot analysis; in short: as §1
Target sequence in this assay (P14902 whole entry): as the sequence (P14902 whole entry) above

[12] = molecular target: T4, Indoleamine 2,3-dioxygenase 2 (Homo sapiens) (UniProt Q6ZQW0); assay: Binding affinity to human IDO2 assessed as change in spectral signal at 200 uM by CPMG NMR spectrometry analysis
T4 sequence (whole entry): T2 sequence (Q6ZQW0 whole entry)

H22 [13] = assay: Antitumor activity against mouse H22 cells implanted in Kunming mouse assessed as reduction in tumor volume at 100 mg/kg, po qd administered for 2 weeks and measured at 2 days interval during compound dosing relative to control; format: functional; design: scale not given: the % may be the effect or the level left
In short: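 H22 ascites cells (2 × 10⁶/mouse) passaged twice intraperitoneally in Kunming mice, diluted in saline, then implanted sc into the right forelimb (2 × 10⁶ cells). Therapy began once the tumor reached 5 mm diameter: oral dosing once daily in 0.5% CMC-Na, vehicle controls, for 2 weeks. Calipers every 2 days; volume = long × short²/2. n = 9−10 mice/group.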

[14] = system: Lewis lung carcinoma cell line; assay: Antitumor activity against mouse LLC cells implanted in C57BL/6 mouse assessed as reduction in tumor volume at 100 mg/kg, po qd administered for 2 weeks and measured at 2 days interval during compound dosing relative to control; format: functional; design: scale not given: the % may be the effect or the level left
In short: (§3)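 Tumor cells (LLC, or H22 ascites cells after two intraperitoneal passages in Kunming mice) injected sc into the right forelimb at 2 × 10⁶ per mouse, in female 6–8-week C57BL/6 or Kunming mice. Oral dosing once daily began at 5 mm tumor diameter and continued 2 weeks. Vehicle was 0.5% CMC-Na. Volume was read by caliper every 2 days as long × short²/2. Tumors were weighed at sacrifice. n = 9–10/group.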

[15] = molecular target: T3, Tryptophan 2,3-dioxygenase; assay: Binding affinity to human TDO assessed as change in spectral signal at 200 uM by CPMG NMR spectrometry analysis
Target sequence in this assay (P48775 whole entry, looked up): as the sequence (P48775 whole entry) above

H22 [16] = assay: Antitumor activity against mouse H22 cells implanted in Kunming mouse assessed as reduction in tumor weight at 100 mg/kg, po qd administered for 2 weeks and measured post-treatment; format: functional, organism-based; in short: as §3
Mus musculus [17] = assay: In vivo blockade of kynurenine pathway in Kunming mouse implanted with mouse H22 cells assessed as decrease in kynurenine level in serum at 100 mg/kg, po qd for 2 weeks by HPLC analysis; format: functional, organism-based
In short: (§4)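 H22 tumor-bearing Kunming mice received oral dosing once daily in 0.5% CMC-Na for 2 weeks. Serum Trp and Kyn were measured by HPLC on a C18 column with 15 mM sodium acetate (pH 3.6) containing 4% acetonitrile, UV detection at 280 and 360 nm. Kyn/Trp ratio calculated. n = 9–10/group.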

Mus musculus [18] = assay: In vivo blockade of kynurenine pathway in Kunming mouse implanted with mouse H22 cells assessed as increase in tryptophan level in serum at 100 mg/kg, po qd for 2 weeks by HPLC analysis; format: functional, organism-based; in short: as §4
[19] = molecular target: T3, Tryptophan 2,3-dioxygenase; assay: Binding affinity to human TDO at 200 uM by STD NMR spectrometry analysis
Target sequence in this assay (P48775 whole entry, looked up): as the sequence (P48775 whole entry) above

Homo sapiens = species on record: Homo sapiens; assay: Inhibition of IDO1/TDO in IFNgamma-treated human HeLa cells assessed as T cell proliferation at 1 uM measured after 2 days in presence of IL-2, anti-CD3 and IFN-gamma by CFSE dye based flow cytometry analysis (reference value: 11.7 %); design: scale not given: the % may be the effect or the level left
In short: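 CFSE-labelled human PBMC lymphocytes (1 × 10⁶/well) were cocultured with HeLa cells (2 × 10⁵/well), a 5:1 ratio, in 150 U/mL IL-2, 100 ng/mL anti-CD3 and 60 ng/mL IFN-γ. Compound was tested at 40 nM, 200 nM, 500 nM or 1 μM. Proliferation was read by flow cytometry after 2 days, three independent experiments.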

[20] = molecular target: T4, Indoleamine 2,3-dioxygenase 2 (Homo sapiens); assay: Binding affinity to human IDO2 at 200 uM by STD NMR spectrometry analysis
[21] = system: Lewis lung carcinoma cell line; assay: Antitumor activity against mouse LLC cells implanted in C57BL/6 mouse assessed as reduction in tumor weight at 100 mg/kg, po qd administered for 2 weeks and measured post-treatment; format: functional, organism-based; in short: as §3
[22] = molecular target: T1, Indoleamine 2,3-dioxygenase 1; assay: Binding affinity to heme in human IDO1 assessed as Soret band red shift from 405 nm to […] at 375 uM and pH 6.5 under normal atmospheric condition by UV-vis spectroscopy analysis
Target sequence in this assay (P14902 whole entry, looked up): as the sequence (P14902 whole entry) above

[23] = molecular target: T1, Indoleamine 2,3-dioxygenase 1; assay: Competitive inhibition of recombinant human IDO1 expressed in Escherichia coli BL21 cells assessed as apparent inhibition constant using varying concentration of L-tryptophan as substrate by Dixon plot analysis
Target sequence in this assay (P14902 whole entry): as above

[24] = molecular target: T1, Indoleamine 2,3-dioxygenase 1; assay: Inhibition of recombinant human IDO1 expressed in Escherichia coli BL21 cells assessed as reduction in conversion of L-tryptophan to N-formyl kynurenine using L-tryptophan as substrate after 30 mins by methylene blue dye based microplate reader analysis
Target sequence in this assay (P14902 whole entry): as above

SMILES	pIC50 [1]	pIC50 [3]	pIC50 [5]	pIC50 [6]	pKi [7]	pIC50 [8]	pKi [9]	other results
CN1CCN(c2ccc3nc4n(c(=O)c3c2)-c2ccccc2C4=O)CC1	5.53	4.31	5.17	6.33	4.75	4.08		pKi [2]: 5.12; pKi [4]: 4.31
O=C1c2cc(F)ccc2-n2c1nc1ccc(CN3CCNCC3)cc1c2=O				7.05	6.92			
O=C1c2cc(F)ccc2-n2c1nc1ccc(N3CCNCC3)cc1c2=O	6.12	4.75	5.50	6.54		4.38	6.17	pKi [2]: 5.22; pKi [4]: 4.43
CN1CCN(c2ccc3nc4n(c(=O)c3c2)-c2ccc(F)cc2C4=O)CC1	5.73	4.10	5.59	6.60		4.33	6.77	pKi [10]: 4.70; pKi ([11]; read-out: Ki): 5.16
CN(C)c1ccc2nc3n(c(=O)c2c1)-c1ccc(F)cc1C3=O	6.23	4.04	5.42	6.57	5.91	4.04		pKi [10]: 4.34; pKi [2]: 5.05
CN(C)Cc1ccc2nc3n(c(=O)c2c1)-c1ccc(F)cc1C3=O				7.22			7.05	
CN1CCN(Cc2ccc3nc4n(c(=O)c3c2)-c2ccccc2C4=O)CC1	6.74			6.74			6.38	
NS(=O)(=O)NCCNc1nonc1C(=NO)Nc1ccc(F)c(Br)c1 [EPACADOSTAT]						4.99		
CC(C)(C)OC(=O)N1CCN(Cc2ccc3nc4n(c(=O)c3c2)-c2ccc(F)cc2C4=O)CC1				7.15			6.89	
O=C1c2cc(F)ccc2-n2c1nc1ccc(N3CCCCC3)cc1c2=O	5.65	4.65	5.00	5.43	5.81	4.40		pKi [2]: 5.36; pKi [4]: 4.57
Cn1cc(C[C@H](N)C(=O)O)c2ccccc21 [(L)-1-METHYLTRYPTOPHAN]								Activity [12]: inactive; Activity (H22 [13]): 15.8%; Activity [14]: 33.6%; Activity [15]: inactive; Activity (H22 [16]): Active; Activity (Mus musculus [17]): Active; Activity (Mus musculus [18]): inactive; Activity [19]: inactive; Activity (Homo sapiens): 15.8%; Activity [20]: inactive; Activity [21]: Active
NS(=O)(=O)NCCNc1nonc1/C(=N/O)Nc1ccc(F)c(Br)c1								Activity [22]: Active
O=C1c2cc(F)ccc2-n2c1nc1ccc(CN3CCOCC3)cc1c2=O				7.15	6.47			
O=C1c2cc(F)ccc2-n2c1nc1ccc(N3CCOCC3)cc1c2=O		4.69	5.19	6.30	5.63	4.10		Ki [11]: Not Active; Ki [23]: Not Active; IC50 ([1]; hela): Not Active; Ki [2]: Not Active; pKi [4]: 4.41; IC50 [24]: Not Active
